From ChEMBL document CHEMBL1124745, “Acyclic purine phosphonate analogues as antiviral agents. Synthesis and structure-activity relationships” (J Med Chem, 1990) come the findings set out here.

Series [1] concerns Rauscher murine leukemia virus. The series can be described thus: Evaluated for the antiretroviral activity against Rauscher murine leukemia virus (R-MuLV). Type of series: functional. Particulars: read-out: ID50 (the source's name). The method in brief: (§1)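 Rauscher murine leukemia virus tested by UV-XC plaque assay; ID50 in µg/mL.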
In the next series the test system is Vero. The series can be described thus: Evaluated for the antiviral activity against Vero cells by proliferation assays (in uninfected cells). The class given is functional. Conditions: Chlorocebus sabaeus, read-out: ID50 (the source's name). The method in brief: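 Cell proliferation assay in uninfected Vero cells; ID50 in µg/mL.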
In series [2] the test system is Human alphaherpesvirus 2. The series can be described thus: Evaluated for the antiviral activity against Herpes simplex virus type 2 (HSV-2) strain G by the plaque reduction assay. The class given is functional. Particulars: read-out: ID50 (the source's name). The essentials: (§2)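 Plaque reduction in Vero cells: about 50 PFU HSV per well adsorbed 1 h with intermittent shaking. Inoculum removed; 10% EMEM with 2-fold drug dilutions added in triplicate, with no-drug virus controls. 48 h at 37 °C, 5% CO2, then Giemsa stain and plaque count. ID50 is the concentration giving 50% plaque reduction versus control.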
In general terms: Plaque reduction counts the foci of infection that form in a cell layer.

For series [3], the system named is Human immunodeficiency virus 1. The series can be described thus: Evaluated for the antiretroviral activity against Human immunodeficiency virus type 1. Type of series: functional. Particulars: read-out: ID50 (the source's name). The method in brief: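 CEM-F cells infected with about 30 TCID50 of HIV (LAV strain) for 45 min at 37 °C. Compound added at various concentrations, then 8-day incubation. p24 gag protein in culture supernatant measured by enzyme-capture ELISA. ID50 (µg/mL) is the dose inhibiting 50% of virus expression.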

Series [4] relates to Human alphaherpesvirus 1. The series can be described thus: (§3) Evaluated for the antiviral activity against Herpes simplex virus type 1 (HSV-1). Type of series: organism-based. Conditions: read-out: ID50 (the source's name). The method in brief: as §2
In a further series the test system is guanylate kinase. The series can be described thus: Evaluated for the kinetic parameter Km, with bovine brain guanylate kinase. Type of series: ADME, Bos taurus. Particulars: cattle.
A short description of series [5]: Evaluated for the rate of phosphorylation with bovine brain guanylate kinase. Type of series: ADME, Bos taurus. Particulars: cattle.
For series [6], the system named is Human alphaherpesvirus 1. The series can be described thus: Evaluated for the antiviral activity against Herpes simplex virus type 1 (HSV-1) strain BWS by the plaque reduction assay. Type of series: functional. Particulars: read-out: ID50 (the source's name). The essentials:
as §2

Series [7] concerns CCRF-CEM. The series can be described thus: Evaluated for the anticellular activity against CEM cells. The class given is functional. Particulars: Homo sapiens, read-out: ID50 (the source's name). The essentials:
(§4)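 CEM cells, uninfected; cell count by dye exclusion; ID50 in µg/mL.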

Series [8] concerns Human betaherpesvirus 5. The series can be described thus: Evaluated for the antiviral activity against Human cytomegalovirus (HCMV) strain AD-169 by the plaque reduction assay. The class given is functional. Conditions: read-out: ID50 (the source's name). The essentials: (§5)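 HCMV AD169 grown and titered at 37 °C in MRC-5 human embryonic lung diploid cells. Plaque reduction assay in MRC-5 with 2-fold drug dilutions in triplicate and no-drug virus controls. ID50 is the concentration reducing plaques by 50% versus control.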

The subject of series [9] is Human alphaherpesvirus 1. Described as §3. The class given is functional. Particulars: read-out: ID50 (the source's name). The essentials:
as §2

The nature of series [10]: Evaluated for the dissociation constant. Type of series: ADME. Conditions: read-out: pKa2.
Series [11] concerns Rauscher murine leukemia virus. The series can be described thus: Evaluated for the antiretroviral activity against Rauscher-murine leukemia virus (R-MuLV). The class given is functional. Conditions: read-out: ID50 (the source's name). The essentials:
as §1

Series [12] deals with Human alphaherpesvirus 2. The series can be described thus: Evaluated for the antiviral activity against Herpes simplex virus type 2 (HSV-2) with strain G by the plaque reduction assay. Type of series: functional. Particulars: read-out: ID50 (the source's name). The essentials:
as §2

In series [13] the test system is CCRF-CEM. The series can be described thus: Evaluated for the anticellular activity against CEM cells by dye-exclusion method. The class given is functional. Particulars: Homo sapiens, read-out: ID50 (the source's name). The essentials:
as §4

The next series is filed under the species Bos taurus. The series can be described thus: Evaluated for the rate of phosphorylation with bovine brain guanylate kinase. Type of series: ADME. Particulars: cattle, in vivo.
In series [14] the test system is Human betaherpesvirus 5. The series can be described thus: Evaluated for the antiviral activity against Human cytomegalovirus (HCMV) with strain AD-169 by the plaque reduction assay. The class given is functional. Conditions: read-out: ID50 (the source's name). The essentials: as §5
The nature of series [15]: Evaluated for the second dissociation constant. Type of series: ADME. Conditions: read-out: pKa2.

Structures are written as SMILES. Values after ≈ are worked out from the molar mass of the structure shown.

As to `Nc1nc(O)c2ncn(CCCOCP(=O)(O)O)c2n1`, the IC50 in [1] is 0.04 µg/mL (≈ 0.132 µM); with Vero, 76 µg/mL (≈ 251 µM); in the series with Human alphaherpesvirus 2 [2], greater than 100 µg/mL; in series [3], 7.8 µg/mL (≈ 25.7 µM); in the series with Human alphaherpesvirus 1 [4], 65.5 µg/mL (≈ 216 µM); with Human alphaherpesvirus 1 [6], 65.5 µg/mL (≈ 216 µM). For the same compound, the values for the IC50 with CCRF-CEM [7] and with Human betaherpesvirus 5 [8] were greater than 100 µg/mL and 6 µg/mL (≈ 19.8 µM), respectively. In addition, the Km (usually the concentration of substrate that gives half-maximal velocity) in the series on guanylate kinase came out at 4.7 mM. Moreover, the “Relative Vmax” value in series [5] amounted to 0.0024.
As to `Nc1nc2c(ncn2CCOCP(=O)(O)O)c(=O)[nH]1` [GS-438], the IC50 was 5 µg/mL (≈ 17.3 µM) in the series with Vero; 0.69 µg/mL (≈ 2.39 µM) in the series on Human alphaherpesvirus 2 [2]; greater than 10 µg/mL in series [3]; 0.1 µg/mL (≈ 0.346 µM) in the series on Human alphaherpesvirus 1 [9]; 0.001 µg/mL (≈ 0.00346 µM) in series [11]; 0.08 µg/mL (≈ 0.277 µM) in the series on Human alphaherpesvirus 1 [6]. Further, the figures for the IC50 with CCRF-CEM [7] and in the series on Human betaherpesvirus 5 [8] were 10 µg/mL (≈ 34.6 µM) and 0.04 µg/mL (≈ 0.138 µM), respectively. In the series on guanylate kinase, the Km was 2.7 mM. Also, the pKa in [10] amounted to 6.52. In addition, the “Relative Vmax” value in series [5] is on record as 0.11.
With `Nc1nc2c(ncn2[C@H]2C[C@H](O)[C@@H](COP(=O)(O)O)O2)c(=O)[nH]1`, in the series on guanylate kinase, the Km amounted to 1.2 mM. For the same compound, the “Relative Vmax” value in series [5] is reported as 14.
Consider `Nc1nc(O)c2ncn(CCSCP(=O)(O)O)c2n1`, for which the figures for the IC50 in the series on Vero, in the series with Human alphaherpesvirus 2 [2] and in the series with Human alphaherpesvirus 1 [6] were 100 µg/mL (≈ 328 µM), greater than 100 µg/mL and greater than 100 µg/mL, respectively. In addition, in [10], the pKa stood at 6.59.
With `Nc1nc2c(ncn2COCCP(=O)(O)O)c(=O)[nH]1`, the IC50 in the series with Vero is 100 µg/mL (≈ 346 µM); in the series with Human alphaherpesvirus 1 [4], greater than 145 µg/mL; in the series with Human alphaherpesvirus 1 [6] it was greater than 100 µg/mL; in the series on Human alphaherpesvirus 2 [12], greater than 100 µg/mL. The pKa in series [10] was determined as 6.76.
`Nc1nc(O)c2ncn(CCCCOCP(=O)(O)O)c2n1`: the IC50 with Vero is 100 µg/mL (≈ 315 µM); in the series on Human alphaherpesvirus 2 [2], greater than 100 µg/mL; with Human alphaherpesvirus 1 [4], greater than 145 µg/mL; in the series on Human alphaherpesvirus 1 [6], greater than 100 µg/mL.
As for `Nc1nc2c(ncn2COCCO)c(=O)[nH]1` [ACYCLOVIR], the IC50 was determined as 100 µg/mL (≈ 444 µM) in the series on Vero, 2.4 µg/mL (≈ 10.7 µM) with Human alphaherpesvirus 2 [2], 0.5 µg/mL (≈ 2.22 µM) in the series with Human alphaherpesvirus 1 [6] and 38.4 µg/mL (≈ 171 µM) with Human betaherpesvirus 5 [8].
Turning to `Nc1ncnc2c1ncn2CCOCP(=O)(O)O` [ADEFOVIR], the IC50 in series [1] is 0.05 µg/mL (≈ 0.183 µM); in the series on CCRF-CEM [13], greater than 100 µg/mL; with Vero it was greater than 100 µg/mL; in the series on Human alphaherpesvirus 2 [2] it was 9.4 µg/mL (≈ 34.4 µM); in series [3] it was 3 µg/mL (≈ 11 µM); with Human alphaherpesvirus 1 [6], 21 µg/mL (≈ 76.9 µM). For the same compound, in the series on Human betaherpesvirus 5 [8], the IC50 is 0.93 µg/mL (≈ 3.4 µM).
Turning to `Nc1ncnc2c1ncn2CCCOCP(=O)(O)O`, the values for the IC50 with Vero, in the series with Human alphaherpesvirus 2 [2] and in the series on Human alphaherpesvirus 1 [6] were 100 µg/mL (≈ 348 µM), greater than 100 µg/mL and greater than 100 µg/mL, respectively.
As for `CC(COCP(=O)(O)O)n1cnc2c(O)nc(N)nc21` (stereo not drawn), the IC50 with CCRF-CEM [13] is greater than 100 µg/mL; in the series with Vero, 60 µg/mL (≈ 198 µM); in series [3], 8.4 µg/mL (≈ 27.7 µM); in the series on Human alphaherpesvirus 1 [4] it was 3 µg/mL (≈ 9.89 µM); with Human alphaherpesvirus 1 [6], 2.92 µg/mL (≈ 9.63 µM); with Human betaherpesvirus 5 [14] it was 0.4 µg/mL (≈ 1.32 µM). The IC50 with Human alphaherpesvirus 2 [12] was 3.29 µg/mL (≈ 10.9 µM). For the same compound, the “Relative Vmax” value in the series listed under Bos taurus is on record as 0.073. In addition, in the series with guanylate kinase, the Michaelis-Menten constant (Km) is 3.9 mM.
Turning to `Nc1nc(O)c2ncn(CCCCP(=O)(O)O)c2n1`, the results for the IC50 in the series with Vero, with Human alphaherpesvirus 1 [6] and in the series on Human alphaherpesvirus 2 [12] were 100 µg/mL (≈ 348 µM), greater than 100 µg/mL and greater than 100 µg/mL, respectively. In addition, the pKa in series [10] stood at 7.08.
As to `Nc1nc(O)c2ncn(CCCC(F)(F)P(=O)(O)O)c2n1`, the IC50 in the series on Vero was 100 µg/mL (≈ 309 µM); with Human alphaherpesvirus 2 [2] it was greater than 100 µg/mL; in the series with Human alphaherpesvirus 1 [6] it was greater than 100 µg/mL. The pKa in [10] is 5.52.
Consider `Nc1nc2c(ncn2[C@@H]2O[C@H](COP(=O)(O)O)[C@H](O)[C@@H]2O)c(=O)[nH]1` [E626], for which the Km with guanylate kinase was 3.3 mM. In series [5], the “Relative Vmax” value is reported as 100.
`Cc1cn([C@H]2C[C@H](N=[N+]=[N-])[C@@H](CO)O2)c(=O)[nH]c1=O` [ZIDOVUDINE]: the values for the IC50 (in [1]; in the series on CCRF-CEM [13]; in series [3]) were 0.001 µg/mL (≈ 0.00374 µM), greater than 50 µg/mL and 0.05 µg/mL (≈ 0.187 µM), respectively.
Turning to `Cc1cn([C@H]2C[C@H](O)[C@@H](COP(=O)(O)O)O2)c(=O)[nH]c1=O` [THYMIDINE MONOPHOSPHATE], the pKa in series [15] came out at 6.5.
